Experimental data of several laboratories.
Target: Serine/threonine-protein kinase Nek1 (NEK1, Homo sapiens, UniProt Q96PY6)
Sequence (Q96PY6 1-1258, as in one of the studies): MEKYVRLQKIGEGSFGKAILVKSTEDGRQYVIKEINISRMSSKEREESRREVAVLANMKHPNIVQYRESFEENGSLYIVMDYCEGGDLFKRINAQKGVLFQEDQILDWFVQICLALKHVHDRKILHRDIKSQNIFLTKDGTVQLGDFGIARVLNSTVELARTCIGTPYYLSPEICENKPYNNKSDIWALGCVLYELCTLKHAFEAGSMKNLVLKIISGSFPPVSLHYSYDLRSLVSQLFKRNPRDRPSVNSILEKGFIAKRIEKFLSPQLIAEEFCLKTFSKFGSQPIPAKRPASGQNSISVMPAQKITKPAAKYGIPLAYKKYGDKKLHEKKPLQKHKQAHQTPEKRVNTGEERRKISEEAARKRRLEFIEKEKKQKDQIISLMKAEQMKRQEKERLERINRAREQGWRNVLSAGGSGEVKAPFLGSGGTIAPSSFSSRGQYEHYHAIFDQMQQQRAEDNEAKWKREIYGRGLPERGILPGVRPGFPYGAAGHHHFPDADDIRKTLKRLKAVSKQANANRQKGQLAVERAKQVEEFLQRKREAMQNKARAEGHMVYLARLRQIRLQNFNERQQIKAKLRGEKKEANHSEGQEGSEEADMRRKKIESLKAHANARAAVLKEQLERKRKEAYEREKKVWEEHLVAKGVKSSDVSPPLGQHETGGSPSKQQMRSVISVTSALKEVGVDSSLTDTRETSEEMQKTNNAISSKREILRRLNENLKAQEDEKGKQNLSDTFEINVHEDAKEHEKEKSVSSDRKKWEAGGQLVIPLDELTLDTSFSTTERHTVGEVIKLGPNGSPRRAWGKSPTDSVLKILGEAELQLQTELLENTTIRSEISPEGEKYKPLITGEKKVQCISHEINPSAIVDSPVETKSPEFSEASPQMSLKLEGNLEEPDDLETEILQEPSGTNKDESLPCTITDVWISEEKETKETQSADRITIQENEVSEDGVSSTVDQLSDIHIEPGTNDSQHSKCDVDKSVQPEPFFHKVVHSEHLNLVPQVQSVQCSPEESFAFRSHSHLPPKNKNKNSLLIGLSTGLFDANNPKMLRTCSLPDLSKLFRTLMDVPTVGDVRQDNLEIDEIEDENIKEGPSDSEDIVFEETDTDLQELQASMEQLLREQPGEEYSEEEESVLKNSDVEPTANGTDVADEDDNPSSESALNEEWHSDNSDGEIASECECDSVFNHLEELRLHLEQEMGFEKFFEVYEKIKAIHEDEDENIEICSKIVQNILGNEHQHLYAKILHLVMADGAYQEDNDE

SMILES	assay	conditions	endpoint	result
CO[C@@H]1[C@H](N(C)C(=O)c2ccccc2)C[C@H]2O[C@]1(C)n1c3ccccc3c3c4c(c5c6ccccc6n2c5c31)C(=O)NC4	enzyme activity, inhibitor	1 µM	inhibition	0%
C#Cc1cc(-c2cc(Nc3nc(N[C@@H](C)c4ccc(F)cn4)ncc3Cl)n[nH]2)ccc1C=O	enzyme activity, inhibitor	0.2 µM	inhibition	70.2%
COc1ccc2oc(-c3ccc4nc(N)oc4c3)c/c(=N\c3ccccc3NC(=O)CCN)c2c1	binding	1 µM	remaining binding	108%
COc1ccc2[nH]c3c4[nH]c5ccc(OC)cc5c4c4c(c3c2c1)C(=O)NC4=O	binding	1 µM	remaining binding	100%
Cc1cc(O)c(-c2ccc([C@@H](C)CN(C)C)cc2)c2c1[nH]c(=O)c1sccc12	enzyme activity, inhibitor	0.1 µM	inhibition	-3.68%
C1=C/COCc2cc(ccc2OCCN2CCCC2)Nc2nccc(n2)-c2cccc(c2)COC/1	binding	0.1 µM	remaining binding	98%
CCCCC(=O)Nc1ccc(-c2ccc3ncn(CCC)c(=O)c3c2)cn1	binding, competition with immobilised ligand	0.5 µM	remaining binding	95%
C[C@H]1CC[C@H](n2c3cnccc3c3cnc(Nc4ccc5c(n4)CCN(C(=O)CO)C5)nc32)CC1	cell-free assay	1 µM	remaining signal	85%
CC#CC(=O)N1CCC[C@H]1c1nc(-c2ccc(C(=O)Nc3ccccn3)cc2)c2c(N)nccn12	enzyme activity, inhibitor	1 µM	inhibition	8%
